HSF-1 act – HSF-1 activators, primary screen, NIH3T3-HGL cells, MG132 stress, luminescence, single point. NIH3T3-HGL HSF-1 luciferase reporter, 8 h; 100% = twice DMSO control signal. activation, % at 9 µM. AID 504408, 2011. hit rate 1.7% among 300,000;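 active = mean replicate activation of at least 50% with a set share of replicates each reaching 50%; inconclusive = only one of those two conditions met; inactive = mean below 50% and too few replicates reaching it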
Tb hexokinase – Trypanosoma brucei hexokinase 1 inhibitors, primary screen, biochemical, G6PDH-coupled NADH absorbance, MLSCN library; hexokinase 1 [Trypanosoma brucei]; recombinant TbHK1, G6PDH-coupled NADH A340; inhibition, % at 10 µM; hit rate 0.11% among 220,000;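 active = inhibition of 50% or more in the single-dose primary screen; inactive = inhibition below 50%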
HSP90 inh – HSP90 inhibitors, primary screen, cell lysate, luminescence; Heat shock protein HSP 90 (rabbit reticulocyte lysate; luciferase refolding); Rabbit reticulocyte lysate, luciferase refolding luminescence, 3 h; inhibition, % at 5.6 µM; hit rate 0.91% among 290,000;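 active = inhibition above the screen-wide mean plus 3 SD, computed separately per campaign, cut at about 16% in these data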;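 also: inhibitors lower the luminescence because luciferase stays unfolded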
HSF1 inh – HSF1 inhibitors in luciferase reporter cells, primary screen, cell-based, NIH3T3, luminescence | NIH3T3-HGL HSE-luciferase, MG132-induced, luminescence 8 h; hits give low values | activity change, negative = inhibition, % at 7.5 µM (by protocol) | hit rate 0.77% among 300,000 | AID 2098, 2009;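 active = more than half of replicate wells show activity change below -50%, luminescence cut by over half; inconclusive = some wells, but at most half, below -50%; inactive = no replicate well below -50%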;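 also: luciferase reports HSF-1 transcriptional activity via heat shock element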
Hsp70 act – Hsp70 transcriptional activators, primary screen, cell-based, HeLa, Hsp70 promoter luciferase, luminescence, 10 µM; hit rate 0.04% among 200,000; activation, % at 10 µM; HeLa Hsp70 promoter luciferase reporter; scaled: vehicle 0, proteasome-inhibitor control 100%;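 active = activation above the mean across all tested compounds plus 3 SD, cutoff set per campaign, cut at about 5.5% in these data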
HKDC1 inh – HKDC1 hexokinase inhibitors, primary screen, biochemical, fluorescence, uHTS. Q2TB90. recombinant HKDC1, G6PDH/diaphorase resazurin coupled fluorescence. inhibition, % at 20 µM. hit rate 0.16% among 340,000. AID 493160, 2011;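 active = inhibition above about 35% when tested at 20 µM, limit read from the data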
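Test system: Recombinant HKDC1 (HK5) hexokinase enzyme, produced in-house | Input: HKDC1 at 5 µg/mL | Buffer or medium: Tris pH 8.0 buffer with MgCl2, Tween-20, BSA, BME | Schedule: 90 min reaction incubation at room temperature, dark | Technique: Resazurin-to-resorufin fluorescence via G6PDH and diaphorase coupling, 525/613 nm | Controls: DMSO wells with and without enzyme mix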
HSP90 confirm – HSP90 inhibitors, confirmation, cell lysate, luminescence | rabbit reticulocyte lysate, luciferase refolding luminescence, 3 h | shares compounds with HSP90 inh | inhibition, % at 5.9 µM | hit rate 64% among 2,300 | AID 1846, 2009; in the data active = inhibition above about 18%
FLuc counter – firefly luciferase inhibitors, HSP90 counter-screen, confirmation, artefact control for HSP90 inhibitor project, biochemical, luminescence, triplicate; shares compounds with HSP90 inh; purified native firefly luciferase; inhibition, % at 5.9 µM; hit rate 48% among 2,300;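 active = inhibition above the mean inhibition of all tested sample wells plus 3 SD, cut at about 10% in these data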
Target sequence (P08659 whole entry, looked up): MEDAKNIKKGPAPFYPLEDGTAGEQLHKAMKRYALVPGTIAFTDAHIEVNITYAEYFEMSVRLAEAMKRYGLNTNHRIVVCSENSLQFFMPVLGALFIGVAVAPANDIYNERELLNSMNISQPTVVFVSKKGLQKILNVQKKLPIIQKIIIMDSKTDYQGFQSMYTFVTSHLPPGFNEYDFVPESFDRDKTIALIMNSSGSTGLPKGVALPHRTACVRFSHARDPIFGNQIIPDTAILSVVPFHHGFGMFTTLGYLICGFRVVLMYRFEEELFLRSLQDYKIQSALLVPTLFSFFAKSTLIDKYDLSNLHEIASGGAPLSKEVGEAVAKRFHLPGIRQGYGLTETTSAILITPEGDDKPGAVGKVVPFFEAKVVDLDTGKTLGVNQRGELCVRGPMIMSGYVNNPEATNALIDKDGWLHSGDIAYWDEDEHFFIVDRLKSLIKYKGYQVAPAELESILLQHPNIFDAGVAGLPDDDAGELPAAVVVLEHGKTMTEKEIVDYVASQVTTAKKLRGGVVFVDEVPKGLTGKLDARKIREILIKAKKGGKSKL
Of the large screens only hits and unclear results are named; the others gave an inactive call (follow-up assays come after a bar, where shown). Sampled rows, rich in hits. Any-hit rate of the full collection: about 3.1%.

COc1ccc(/C=N\Nc2ccccc2[N+](=O)[O-])c(C(=O)O)c1OC	HSP90 inh 18 (no result: Hsp70 act) | HSP90 confirm inactive | FLuc counter inactive
CCCc1ccc(-c2ccc(F)c(N)c2)nc1	HSP90 inh 53 | HSP90 confirm 77 | FLuc counter 69
Cn1c(SCc2ccccc2C#N)nnc1-c1ccncc1	none (no result: Tb hexokinase, Hsp70 act)
CCCCCCN1C=CC(=C2C(=O)c3ccccc3C2=O)C=C1	HSP90 inh 48, HSF1 inh inconclusive | HSP90 confirm 84 | FLuc counter 78
COc1ccc(C(=O)Nc2nnc(SCC(=O)NC3CC3)s2)cc1	HSP90 inh 23 (no result: Tb hexokinase, Hsp70 act) | HSP90 confirm 29 | FLuc counter 16
CC(=O)/C(=C\N(C)C)Sc1ccc(C)cc1	HSP90 inh 33 (no result: Hsp70 act) | HSP90 confirm inactive | FLuc counter inactive
CCO[C@@H]1OC(C(=O)N2CCN(Cc3ccc4c(c3)OCO4)CC2)=C[C@H](c2ccc(C(F)(F)F)cc2)[C@H]1CCCO	HSP90 inh 24 | HSP90 confirm inactive | FLuc counter inactive
CC(C)(C)c1ccc(C(=O)NCCOc2ccccc2F)cc1	HSP90 inh 63, HSF1 inh -71 (no result: Tb hexokinase, Hsp70 act) | HSP90 confirm 80 | FLuc counter 78
Cc1ccc2oc(=O)c(/C=C(\O)c3ccco3)nc2c1	HSP90 inh 37 (no result: Hsp70 act) | HSP90 confirm 37 | FLuc counter inactive
NC(=O)Cc1ccc(Nc2nnc(-c3ccccc3)c3ccccc23)cc1	none (no result: HSF-1 act, HSF1 inh)
O=C(O)c1cc(N/N=C/c2c[nH]c3ccccc23)ccc1Cl	HSP90 inh 40 (no result: Tb hexokinase, Hsp70 act) | HSP90 confirm 38 | FLuc counter inactive
O=C(/C=C/c1ccc2c(c1)OCO2)Nc1nc2ccccc2s1	HSP90 inh 25 | HSP90 confirm 62 | FLuc counter 20
c1ccc(-n2nnc3c(N4CCOCC4)ncnc32)cc1	HSP90 inh 30.0 | HSP90 confirm 66.5 | FLuc counter 55.3
CC(=O)N1CCN(C(=O)c2ccc3oc(CCCc4ccccc4)nc3c2)CC1	none (no result: Tb hexokinase, Hsp70 act)
CCCCC(=O)NNC(=O)N1c2ccccc2Sc2ccccc21	none (no result: Tb hexokinase, Hsp70 act)
CCOc1ccc(NC(=O)c2ccc(NS(=O)(=O)c3cccs3)cc2)cc1	none (no result: Tb hexokinase, Hsp70 act)
Cc1ccc(/C=N/Nc2cccc(C(=O)O)c2)s1	HSP90 inh 24 | HSP90 confirm 86 | FLuc counter 85
COc1ccc2nc(NC(=O)c3ccccc3F)sc2c1	HSP90 inh 18 (no result: Tb hexokinase, Hsp70 act) | HSP90 confirm 38 | FLuc counter 31
CC1CC(C)CN(C(=O)Nc2ccccc2F)C1 (configuration not stated)	none (no result: Hsp70 act)
Cc1cc(C)cc(NC(=O)c2cc(C)nc3ccccc23)c1	none (no result: Tb hexokinase, Hsp70 act)
O=C(N/N=C/c1cccnc1)c1ccc(NC(=O)c2ccc(Cl)cc2)cc1	HSP90 inh 20 (no result: Tb hexokinase, Hsp70 act) | HSP90 confirm inactive | FLuc counter inactive
C(=C\c1nc2ccccc2[nH]1)/c1ccccc1	HSP90 inh 31 | HSP90 confirm 54 | FLuc counter 48
CS(=O)(=O)c1ccc(Cl)c(NC(=O)CSc2nnc(C3CC3)n2C2CC2)c1	none (no result: HSF-1 act, Tb hexokinase, HSP90 inh, HSF1 inh, Hsp70 act)
COc1ccc2c(c1)CC/C(=C\Nc1ccc3c(c1)OCO3)C2=O	none
O=C(Nc1nccs1)c1ccc2ccccc2n1	HSF-1 act inconclusive (no result: Tb hexokinase, Hsp70 act)
COc1ccc(/C=N/Nc2cc(OC)ncn2)cc1	HSF-1 act 69, HSP90 inh 18 | HSP90 confirm 31 | FLuc counter 26
CCOc1ccc(-c2cn3ccccc3n2)cc1	HSP90 inh 27 (no result: HSF-1 act, HSF1 inh) | HSP90 confirm 64 | FLuc counter 47
CCOC(=O)c1sc(NC(=O)CCN2CCN(CC)CC2)c(C(=O)OCC)c1C	none
CC(=O)c1ccc(N2CCN(C(=O)c3cccs3)C(C)C2)c(F)c1 (configuration not stated)	none (no result: Tb hexokinase, Hsp70 act)
COc1ccc(OCC(=O)NC2CCSc3ccccc32)cc1 (configuration not stated)	none (no result: HSF-1 act, Tb hexokinase, HSP90 inh, HSF1 inh, Hsp70 act)
O=C(Nc1cccc(/C=C/c2nc3ccccc3c(=O)[nH]2)c1)c1ccccc1Cl	none (no result: Hsp70 act)
COc1cccc(CN=C2Nc3ccccc3CS2)c1	none
CC1(C)C(C=C(Cl)Cl)C1C(=O)N(Cc1cccc(Cl)c1)C1CCS(=O)(=O)C1 (configuration not stated)	HSP90 inh 16.9 | HSP90 confirm inactive | FLuc counter inactive
CS(=O)(=O)N1CCC(Oc2cccc(C(=O)NCCCC3CCCC3)c2)CC1	HSP90 inh 29 (no result: Tb hexokinase, Hsp70 act) | HSP90 confirm inactive | FLuc counter inactive
CC(=O)c1cc(C(=O)Nc2ccc3ccccc3c2)c(C)o1	none (no result: Tb hexokinase, Hsp70 act)
COc1ccc(-c2csc(-c3ccc(C(=O)O)cc3)n2)cc1	HSP90 inh 19 | HSP90 confirm 39 | FLuc counter inactive
Cc1cc(/C=C2\SC(=S)N(C)C2=O)c(C)n1-c1ccccc1O	none (no result: Tb hexokinase, HSP90 inh, Hsp70 act)
Cc1ccc(C)c(N2CCN(C(=O)c3nn(C)c4c3CS(=O)(=O)c3ccccc3-4)CC2)c1	none (no result: Tb hexokinase, Hsp70 act)
Cc1ccsc1/C=N/Nc1ccc(C(=O)O)cc1	HSP90 inh 68 (no result: Tb hexokinase, Hsp70 act) | HSP90 confirm 81 | FLuc counter 77
O=C1C2CCCN2C(=S)N1c1ccccc1 (configuration not stated)	HSP90 inh 49 (no result: Tb hexokinase, Hsp70 act) | HSP90 confirm inactive | FLuc counter inactive
O=C(O)COc1ccc2occ(C(=O)c3ccccc3)c2c1	none
Cc1ccccc1/C=C1\CCCc2ccccc2C1=O	none
Nc1cc2c3ccccc3ccc2c2ccccc12	none (no result: HSF-1 act, Tb hexokinase, HSP90 inh, HSF1 inh, Hsp70 act)
O=C(Nc1ccccc1)c1ccc(Br)o1	none
CC(C)C(=O)Nc1nc2cc3c(cc2s1)OCCO3	HSP90 inh 28 (no result: Hsp70 act) | HSP90 confirm 40 | FLuc counter 34
Cc1ccc(NC(=O)CN2C(=S)NC(C)(C)CC2C)cc1Cl (configuration not stated)	none (no result: HSF-1 act, HSF1 inh)
Nn1c(SCc2nc3ccccc3[nH]2)nnc1-c1cccnc1	none
COc1cccc(N=Nc2ccc3ccccc3c2O)c1	HSP90 inh 28, HSF1 inh -62 (no result: Tb hexokinase, Hsp70 act) | HSP90 confirm 58 | FLuc counter 58
CCCNC(=O)[C@@H]1CCCN1C(=O)[C@@H]1Cc2ccccc2CN1	none (no result: Tb hexokinase, Hsp70 act)
COC(=O)c1ccc(NC(=O)CCC(=O)c2ccc(F)cc2)cc1	none (no result: Tb hexokinase, Hsp70 act)

High-throughput results (PubChem)
